Reference: ChEMBL document CHEMBL1156332, “Polysubstituted pyrazoles, part 6. Synthesis of some 1-(4-chlorophenyl)-4-hydroxy-1H-pyrazol-3-carbonyl derivatives linked to nitrogenous heterocyclic ring systems as potential antitumor agents” (2010)

Legend:
Assay type in all cases: functional
SNB-75 = assay: Growth inhibition of human SNB75 cells after 48 hrs by sulforhodamine B assay; settings: SNB-75, 48 h
Method in brief: (§1)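 Adherent lines plated and held 24 h at 37 °C, 5% CO2, 100% humidity; time-zero plates TCA-fixed at drug addition. Drugs from DMSO stocks were made into five concentrations by 10-fold or half-log serial dilution and applied for 48 h continuous exposure. Cells were fixed with cold TCA (10% final) for 60 min at 4 °C, then stained with 0.4% SRB in 1% acetic acid for 10 min. Dye was solubilized in 10 mM Tris base and read at 515 nm. GI50 was taken from log concentration–growth curves.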

EKVX = assay: Growth inhibition of human EKVX cells after 48 hrs by sulforhodamine B assay
Method in brief: (§2)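 NCI 60-line panel, five concentrations (0.01–100 µM) from DMSO stock diluted in medium with gentamicin. Cells were plated 24 h before dosing, with time-zero plates fixed at drug addition, then exposed 48 h at 37 °C, 5% CO₂. Adherent cells were fixed with cold TCA (10% final) and suspension cells with 16% TCA. Staining used 0.4% SRB, solubilised in 10 mM Tris and read at 515 nm. GI₅₀ was taken from log concentration–% growth curves.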

RPMI-8226 = assay: Growth inhibition of human RPMI8226 cells after 48 hrs by sulforhodamine B assay; settings: RPMI-8226, 48 h; method in brief: as §2
OVCAR-3 = assay: Growth inhibition of human OVCAR-3 cells after 48 hrs by sulforhodamine B assay; settings: OVCAR-3, 48 h; method in brief: as §2
M14 = assay: Growth inhibition of human M14 cells after 48 hrs by sulforhodamine B assay; settings: M14, 48 h; method in brief: as §2
[1] = Growth inhibition of human NCI-H322 cells after 48 hrs by sulforhodamine B assay; settings: NCI-H322, 48 h; method in brief: as §2
NCI-H522 = assay: Growth inhibition of human NCI-H522 cells after 48 hrs by sulforhodamine B assay; settings: NCI-H522, 48 h; method in brief: as §2
RXF 393 = assay: Growth inhibition of human […] cells after 48 hrs by sulforhodamine B assay; settings: RXF 393, 48 h; method in brief: as §2
KM12 = assay: Growth inhibition of human KM12 cells after 48 hrs by sulforhodamine B assay; settings: KM12, 48 h; method in brief: as §2
NCI/ADR-RES = assay: Growth inhibition of human NCI/ADR-RES cells after 48 hrs by sulforhodamine B assay; method in brief: as §2
[2] = Cytotoxicity against human ovarian cancer cells after 48 hrs by sulforhodamine B assay; settings: Cancer cell lines
Method in brief: (§3)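 NCI five-dose screen: about 60 human tumour lines grouped into nine subpanels were plated and incubated 24 h before dosing. Compounds went in as DMSO stock and were diluted in medium to five final concentrations (0.01–100 µM). Exposure was 48 h continuous at 37 °C, 5% CO₂, followed by TCA fixation and SRB staining read at 515 nm. Per-line GI₅₀, TGI and LC₅₀ came from log concentration–% growth curves, averaged per subpanel as MG-MID.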

A549 = assay: Growth inhibition of human A549 cells after 48 hrs by sulforhodamine B assay; settings: A549, 48 h; method in brief: as §2
SN12C = assay: Growth inhibition of human SN12C cells after 48 hrs by sulforhodamine B assay; method in brief: as §1
LOX IMVI = assay: Growth inhibition of human LOXIMVI cells after 48 hrs by sulforhodamine B assay; method in brief: as §2
HT-29 = assay: Growth inhibition of human HT-29 cells after 48 hrs by sulforhodamine B assay; settings: HT-29, 48 h; method in brief: as §2
MCF7 = assay: Growth inhibition of human MCF7 cells after 48 hrs by sulforhodamine B assay; settings: MCF7, 48 h; method in brief: as §2
T47D = assay: Growth inhibition of human T47D cells after 48 hrs by sulforhodamine B assay; method in brief: as §1
U-251 = assay: Growth inhibition of human U251 cells after 48 hrs by sulforhodamine B assay; settings: U-251, 48 h; method in brief: as §1
A498 = assay: Growth inhibition of human A498 cells after 48 hrs by sulforhodamine B assay; settings: A498, 48 h; method in brief: as §2
HOP-92 = assay: Growth inhibition of human HOP92 cells after 48 hrs by sulforhodamine B assay; settings: HOP-92, 48 h; method in brief: as §2
HL-60(TB) = assay: Growth inhibition of human HL-60(TB) cells after 48 hrs by sulforhodamine B assay; settings: HL-60, 48 h
Method in brief: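 NCI 60-cell panel. Cells were preincubated 24 h at 37 °C in 5% CO2, then time-zero plates were TCA-fixed. Drugs were dissolved in DMSO and given at five concentrations (10-fold or half-log dilutions) for 48 h. Suspension cells were fixed with TCA (16% final), stained with 0.4% SRB and read at 515 nm. GI50 is the concentration giving 50% decrease in net growth, taken from log concentration–growth curves.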

TK-10 = assay: Growth inhibition of human TK10 cells after 48 hrs by sulforhodamine B assay; settings: TK-10, 48 h; method in brief: as §1
UO-31 = assay: Growth inhibition of human UO31 cells after 48 hrs by sulforhodamine B assay; settings: UO-31, 48 h; method in brief: as §1
NCI-H23 = assay: Growth inhibition of human NCI-H23 cells after 48 hrs by sulforhodamine B assay; settings: NCI-H23, 48 h; method in brief: as §2
[3] = Cytotoxicity against human renal cancer cells after 48 hrs by sulforhodamine B assay; settings: Cancer cell lines; method in brief: as §3
SF-295 = assay: Growth inhibition of human SF295 cells after 48 hrs by sulforhodamine B assay; settings: SF-295, 48 h; method in brief: as §2
OVCAR-8 = assay: Growth inhibition of human OVCAR8 cells after 48 hrs by sulforhodamine B assay; settings: OVCAR-8, 48 h; method in brief: as §2
SW-620 = assay: Growth inhibition of human SW620 cells after 48 hrs by sulforhodamine B assay; settings: SW-620, 48 h; method in brief: as §1
HCC 2998 = assay: Growth inhibition of human HCC2998 cells after 48 hrs by sulforhodamine B assay; settings: HCC 2998, 48 h; method in brief: as §2
COLO 205 = assay: Growth inhibition of human COLO205 cells after 48 hrs by sulforhodamine B assay; settings: COLO 205, 48 h; method in brief: as §2
K562 = assay: Growth inhibition of human K562 cells after 48 hrs by sulforhodamine B assay; settings: K562, 48 h; method in brief: as §2
SF-539 = assay: Growth inhibition of human SF539 cells after 48 hrs by sulforhodamine B assay; settings: SF-539, 48 h; method in brief: as §1
[4] = Cytotoxicity against human prostate cancer cells after 48 hrs by sulforhodamine B assay; settings: Cancer cell lines; method in brief: as §3
SNB-19 = assay: Growth inhibition of human SNB19 cells after 48 hrs by sulforhodamine B assay; settings: SNB-19, 48 h; method in brief: as §1
HCT-15 = assay: Growth inhibition of human HCT15 cells after 48 hrs by sulforhodamine B assay; settings: HCT-15, 48 h; method in brief: as §2
786-0 = assay: Growth inhibition of human 786-0 cells after 48 hrs by sulforhodamine B assay; settings: 786-0, 48 h; method in brief: as §2
[5] = Cytotoxicity against human leukemia cells after 48 hrs by sulforhodamine B assay; settings: Leukemia cell; method in brief: as §3
BT-549 = assay: Growth inhibition of human BT549 cells after 48 hrs by sulforhodamine B assay; settings: BT-549, 48 h; method in brief: as §2

O=C(c1nn(-c2ccc(Cl)cc2)cc1O)n1nc(-c2ccco2)cc1C(F)(F)F
GI50 (SNB-75): 820 nM
GI50 (EKVX): 1990 nM
GI50 (RPMI-8226): 1420 nM
GI50 (OVCAR-3): 1720 nM
GI50 (M14): 4280 nM
GI50 [1]: 830 nM
GI50 (NCI-H522): 2670 nM
GI50 (RXF 393): 30 nM
GI50 (KM12): 5880 nM
GI50 (NCI/ADR-RES): 1600 nM
GI50 [2]: 2180 nM
TGI [2]: 94500 nM
GI50 (A549): 7230 nM
GI50 (SN12C): 5180 nM
GI50 (LOX IMVI): 2370 nM
GI50 (HT-29): 4560 nM
GI50 (MCF7): 3510 nM
GI50 (T47D): 4160 nM
GI50 (U-251): 5860 nM
GI50 (A498): 8710 nM
GI50 (HOP-92): 4900 nM
GI50 (HL-60(TB)): 2420 nM
GI50 (TK-10): 1450 nM
GI50 (UO-31): 3840 nM
GI50 (NCI-H23): 5590 nM
GI50 [3]: 3850 nM
TGI [3]: 75600 nM
GI50 (SF-295): 480 nM
GI50 (OVCAR-8): 1880 nM
GI50 (SW-620): 4750 nM
GI50 (HCC 2998): 10500 nM
GI50 (COLO 205): 2970 nM
GI50 (K562): 1720 nM
GI50 (SF-539): 2810 nM
GI50 [4]: 18400 nM
GI50 (SNB-19): 4370 nM
GI50 (HCT-15): 1440 nM
GI50 (786-0): 6600 nM
GI50 [5]: 1760 nM
TGI [5]: 80700 nM
GI50 (BT-549): 1140 nM

CC1=NN(C(=O)c2nn(-c3ccc(Cl)cc3)cc2O)C(=O)C1
GI50 (SNB-75): 530 nM
GI50 (EKVX): 2210 nM
GI50 (RPMI-8226): 1660 nM
GI50 (OVCAR-3): 1210 nM
GI50 (M14): 1780 nM
GI50 [1]: 850 nM
GI50 (NCI-H522): 2840 nM
GI50 (RXF 393): 15400 nM
GI50 (KM12): 2270 nM
GI50 (NCI/ADR-RES): 1890 nM
GI50 [2]: 1740 nM
TGI [2]: 83800 nM
GI50 (A549): 820 nM
GI50 (SN12C): 1420 nM
GI50 (LOX IMVI): 1550 nM
GI50 (HT-29): 6160 nM
GI50 (MCF7): 3610 nM
GI50 (T47D): 2660 nM
GI50 (U-251): 410 nM
GI50 (A498): 450 nM
GI50 (HOP-92): 3670 nM
GI50 (HL-60(TB)): 1170 nM
GI50 (TK-10): 790 nM
GI50 (UO-31): 670 nM
GI50 (NCI-H23): 2900 nM
GI50 [3]: 1670 nM
TGI [3]: 77000 nM
GI50 (SF-295): 230 nM
GI50 (OVCAR-8): 1490 nM
GI50 (SW-620): 3410 nM
GI50 (HCC 2998): 3670 nM
GI50 (COLO 205): 4810 nM
GI50 (K562): 650 nM
GI50 (SF-539): 1700 nM
GI50 [4]: 5220 nM
GI50 (SNB-19): 3160 nM
GI50 (HCT-15): 680 nM
GI50 (786-0): 6450 nM
GI50 [5]: 1030 nM
TGI [5]: 52900 nM
GI50 (BT-549): 650 nM
